By IC50 is commonly meant the midpoint of a concentration-inhibition curve.

Structures are written as SMILES.

Here are results for 15 compounds from ChEMBL document CHEMBL4834402, “Discovery of TAK-981, a First-in-Class Inhibitor of SUMO-Activating Enzyme for the Treatment of Cancer” (J Med Chem, 2021).

For experiment [1], the target named is T1, SUMO-activating enzyme (Homo sapiens, UniProt Q9UBT2). The experiment is described as follows: Inhibition of recombinant SAE (unknown origin) assessed as reduction in transfer of SUMO1 to UBC9 using SUMO1 as a substrate in presence of ATP at Km concentration by HTRF assay. The experiment is classed as protein-complex assay. A digest of the protocol: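 HTRF transthiolation assay measuring transfer of SUMO1 to UBC9, the E2 for SAE.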
T1 sequence (Q9UBE0 whole entry): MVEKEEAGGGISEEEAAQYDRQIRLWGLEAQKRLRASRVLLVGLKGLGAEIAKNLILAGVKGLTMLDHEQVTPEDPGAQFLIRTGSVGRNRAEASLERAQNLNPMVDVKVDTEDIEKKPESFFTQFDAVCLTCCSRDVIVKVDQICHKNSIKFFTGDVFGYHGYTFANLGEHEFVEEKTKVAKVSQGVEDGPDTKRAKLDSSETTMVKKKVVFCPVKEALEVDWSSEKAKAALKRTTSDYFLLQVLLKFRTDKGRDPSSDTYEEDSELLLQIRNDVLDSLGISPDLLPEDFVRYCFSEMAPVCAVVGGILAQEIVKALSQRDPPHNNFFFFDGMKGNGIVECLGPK
T1 sequence (Q9UBT2 whole entry): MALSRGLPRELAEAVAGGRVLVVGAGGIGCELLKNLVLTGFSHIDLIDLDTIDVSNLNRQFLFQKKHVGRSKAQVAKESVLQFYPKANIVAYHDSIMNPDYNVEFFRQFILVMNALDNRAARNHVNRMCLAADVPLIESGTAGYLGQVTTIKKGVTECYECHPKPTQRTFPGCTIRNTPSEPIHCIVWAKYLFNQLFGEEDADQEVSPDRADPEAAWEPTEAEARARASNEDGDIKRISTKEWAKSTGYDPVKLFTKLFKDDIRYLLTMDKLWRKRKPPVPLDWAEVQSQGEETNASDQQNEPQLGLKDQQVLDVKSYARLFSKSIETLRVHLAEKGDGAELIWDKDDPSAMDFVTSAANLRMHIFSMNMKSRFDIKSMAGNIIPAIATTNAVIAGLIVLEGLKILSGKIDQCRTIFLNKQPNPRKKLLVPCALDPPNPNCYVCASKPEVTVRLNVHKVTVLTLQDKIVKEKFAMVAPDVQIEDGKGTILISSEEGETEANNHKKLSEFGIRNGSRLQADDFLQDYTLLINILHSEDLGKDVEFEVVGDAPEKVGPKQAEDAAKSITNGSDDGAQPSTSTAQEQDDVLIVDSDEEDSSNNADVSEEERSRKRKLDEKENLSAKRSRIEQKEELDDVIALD
Background: Time-resolved FRET reads energy transfer from a long-lived donor to a nearby acceptor.

Experiment [2] can be described thus: Inhibition of recombinant UAE (unknown origin) in presence of ATP at Km concentration by HTRF assay. On the set-up: species or system Homo sapiens.
For experiment [3], the target named is T2, NEDD8 activating enzyme (Homo sapiens, UniProt Q8TBC4).
T2 sequence (Q8TBC4 whole entry): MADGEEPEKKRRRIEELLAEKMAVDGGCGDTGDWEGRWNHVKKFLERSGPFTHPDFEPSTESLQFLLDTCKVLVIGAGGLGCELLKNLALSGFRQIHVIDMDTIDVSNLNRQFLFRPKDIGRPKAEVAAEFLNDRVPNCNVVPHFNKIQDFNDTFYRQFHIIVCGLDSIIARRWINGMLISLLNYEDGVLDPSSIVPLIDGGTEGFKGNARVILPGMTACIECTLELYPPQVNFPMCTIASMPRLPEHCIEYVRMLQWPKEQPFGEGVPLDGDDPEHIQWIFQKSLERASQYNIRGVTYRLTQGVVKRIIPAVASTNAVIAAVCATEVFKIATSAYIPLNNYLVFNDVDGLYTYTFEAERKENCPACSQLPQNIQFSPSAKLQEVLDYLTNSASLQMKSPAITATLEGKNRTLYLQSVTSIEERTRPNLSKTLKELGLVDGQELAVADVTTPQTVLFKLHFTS
T2 sequence (Q13564 whole entry): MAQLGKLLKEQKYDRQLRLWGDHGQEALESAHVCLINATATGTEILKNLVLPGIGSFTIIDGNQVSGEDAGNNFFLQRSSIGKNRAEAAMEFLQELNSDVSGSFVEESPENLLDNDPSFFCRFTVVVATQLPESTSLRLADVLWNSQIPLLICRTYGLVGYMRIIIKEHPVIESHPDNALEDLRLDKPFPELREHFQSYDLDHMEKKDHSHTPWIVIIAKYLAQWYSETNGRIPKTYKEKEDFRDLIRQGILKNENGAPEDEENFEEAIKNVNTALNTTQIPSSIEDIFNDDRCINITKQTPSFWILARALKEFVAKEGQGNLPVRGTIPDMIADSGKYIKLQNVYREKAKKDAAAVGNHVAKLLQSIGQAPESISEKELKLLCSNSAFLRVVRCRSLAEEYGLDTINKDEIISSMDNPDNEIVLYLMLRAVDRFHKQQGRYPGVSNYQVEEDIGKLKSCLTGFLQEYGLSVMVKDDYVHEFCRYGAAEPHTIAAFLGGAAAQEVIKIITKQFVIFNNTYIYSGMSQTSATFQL
The experiment is described as follows: Inhibition of recombinant NAE (unknown origin) in presence of ATP at Km concentration by HTRF assay. The experiment is classed as protein-complex assay.

Experiment [4] concerns the target T1, SUMO-activating enzyme. The experiment in a line: Inhibition of SAE in human HCT116 cells assessed as reduction in redistribution of SUMO2/3 proteins from nucleus to cytosol incubated for 4 hrs by immunofluorescence assay. The experiment is classed as cell-based, HCT-116. The essentials:
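HCT-116 cells exposed to compound across a concentration range for 4 h, then stained with anti-SUMO2/3 monoclonal antibody. Automated imaging scored the nuclear (inner) to cytoplasmic (outer) SUMO2/3 ratio. IC50 taken from the dose response.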

Experiment [5] deals with T1, SUMO-activating enzyme. The experiment is described as follows: Inhibition of SAE in human HCT116 cells assessed as redistribution of SUMO2/3 proteins from nucleus to cytosol preincubated for 2 hrs followed by compound washout and measured immediately by immunofluorescence assay. It is filed as cell-based, HCT-116. A digest of the protocol:
(§1)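 Washout format of the SUMO2/3 immunofluorescence assay in HCT116 cells. Cells were exposed to a range of concentrations for 2 h, then washed free of compound.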

Experiment [6] has as its target T1, SUMO-activating enzyme. The experiment in a line: Inhibition of SAE in human HCT116 cells assessed as redistribution of SUMO2/3 proteins from nucleus to cytosol preincubated for 2 hrs followed by compound washout and measured after 8 hrs by immunofluorescence assay. The experiment is classed as cell-based, HCT-116. The essentials:
as §1

The target in experiment [7] is T1, SUMO-activating enzyme. The experiment in a line: Inhibition of SAE (unknown origin) using SUMO1 as substrate incubated for 60 mins in presence of ATP and PPi by pyrophosphate exchange assay. It is filed as protein-complex assay. The essentials: (§2)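 Pyrophosphate exchange assay of E1 activity at 1 mM ATP. Substrates were SUMO1 or SUMO2 for SAE, Ub for UAE and Nedd-8 for NAE.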

Experiment [8] concerns the target T1, SUMO-activating enzyme. The experiment in a line: Inhibition of SAE (unknown origin) using SUMO2 as substrate incubated for 60 mins in presence of ATP and PPi by pyrophosphate exchange assay. The experiment is classed as protein-complex assay. The essentials:
as §2

The nature of experiment [9]: Inhibition of UAE (unknown origin) using Ub as substrate incubated for 60 mins in presence of ATP and PPi by pyrophosphate exchange assay. On the set-up: species or system Homo sapiens. The essentials: as §2
The target of experiment [10] is T2, NEDD8 activating enzyme. The experiment is described as follows: Inhibition of NAE (unknown origin) using Nedd-8 as substrate incubated for 60 mins in presence of ATP and PPi by pyrophosphate exchange assay. It is filed as protein-complex assay. A digest of the protocol: as §2
Experiment [11] has as its target T1, SUMO-activating enzyme. The experiment is described as follows: Inhibition of SAE in human HCT116 cells assessed as reduction in conjugation of SUMO proteins to UBC9 by Western blot analysis. It is filed as cell-based, HCT-116. The essentials:
(§3)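 HCT116 cells, quantitative Western blot of E2–UBL conjugates. Read-outs were SUMO–UBC9 for SAE, ubiquitin–[…] for UAE and Nedd-8–[…] for NAE.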

Experiment [12] addresses T2, NEDD8 activating enzyme. The experiment is described as follows: Inhibition of NAE in human HCT116 cells assessed as reduction in conjugation of Nedd8 […] by Western blot analysis. The experiment is classed as cell-based, HCT-116. A digest of the protocol: as §3
On the technique in general: A western blot detects proteins with antibodies after separation by electrophoresis.

In the case of `Cc1sc(C(=O)c2cncnc2N[C@@H]2C[C@H](COS(N)(=O)=O)[C@@H](O)C2)cc1Cc1cccc(Cl)c1`, the IC50 is 1.2 nM on SUMO-activating enzyme [1]; above 1000 nM in experiment [2]; 32 nM at NEDD8 activating enzyme [3]; 19 nM at SUMO-activating enzyme [4]; 66 nM at SUMO-activating enzyme [5]; 403 nM at SUMO-activating enzyme [6].

As for `NS(=O)(=O)OC[C@H]1C[C@@H](Nc2ncncc2C(=O)c2cc(C3OCCc4ccc(Cl)cc43)cs2)C[C@@H]1O` (some centres undefined), the IC50 on SUMO-activating enzyme [1] is 0.5 nM; in experiment [2] it was above 1000 nM; at NEDD8 activating enzyme [3] it was 450 nM; at SUMO-activating enzyme [4], 8 nM; on SUMO-activating enzyme [5] it was 7 nM; on SUMO-activating enzyme [6] it was 22 nM.

Turning to `NS(=O)(=O)OC[C@H]1C[C@@H](Nc2ncncc2C(=O)c2cc(C(O)c3cccc(Cl)n3)c(Cl)s2)C[C@@H]1O` (some centres undefined), the IC50 is 0.2 nM on SUMO-activating enzyme [1]; above 1000 nM in [2]; 340 nM on NEDD8 activating enzyme [3]; 14 nM at SUMO-activating enzyme [4]; 16 nM at SUMO-activating enzyme [5]; 142 nM on SUMO-activating enzyme [6].

As for `NS(=O)(=O)OC[C@H]1C[C@@H](Nc2ncncc2C(=O)c2cc(C3OCCc4ccc(Cl)cc43)c(Cl)s2)C[C@@H]1O` (some centres undefined), the IC50 is 1 nM on SUMO-activating enzyme [1]; above 1000 nM in experiment [2]; above 1000 nM on NEDD8 activating enzyme [3]; 8 nM at SUMO-activating enzyme [4]; 10 nM on SUMO-activating enzyme [5]; 14 nM on SUMO-activating enzyme [6].

Regarding `NS(=O)(=O)OC[C@H]1C[C@@H](Nc2ncncc2C(=O)c2ccn(Cc3ccccc3)n2)C[C@@H]1O`, the IC50 on SUMO-activating enzyme [1] was 2 nM; in [2], above 1000 nM; on NEDD8 activating enzyme [3], 190 nM; on SUMO-activating enzyme [7], 11 nM; on SUMO-activating enzyme [8], 69 nM; in [9], above 1000 nM. Moreover, the IC50 at NEDD8 activating enzyme [10] is 2600 nM; at SUMO-activating enzyme [11], 13 nM; at NEDD8 activating enzyme [12] it was above 5000 nM; at SUMO-activating enzyme [4], 71 nM.

For `NS(=O)(=O)OC[C@H]1C[C@@H](Nc2ncncc2C(=O)c2cc(C3NCCc4ccccc43)cs2)C[C@@H]1O` (some centres undefined), the IC50 at SUMO-activating enzyme [1] is 1 nM; in experiment [2], above 1000 nM; on NEDD8 activating enzyme [3] it was above 1000 nM; at SUMO-activating enzyme [4], 78 nM; on SUMO-activating enzyme [5], 365 nM; at SUMO-activating enzyme [6], 503 nM.

As to `CC(O)(c1cccc(Cl)c1)c1csc(C(=O)c2cncnc2N[C@@H]2C[C@H](COS(N)(=O)=O)[C@@H](O)C2)c1` (some centres undefined), the IC50 on SUMO-activating enzyme [1] is 0.2 nM; in experiment [2], above 1000 nM; at NEDD8 activating enzyme [3], 343 nM; on SUMO-activating enzyme [4], 12 nM; at SUMO-activating enzyme [5] it was 19 nM; at SUMO-activating enzyme [6], 233 nM.

Consider `NS(=O)(=O)OC[C@H]1C[C@@H](Nc2ncncc2C(=O)c2cc(C3NCCc4ccc(Cl)cc43)cs2)C[C@@H]1O` (some centres undefined), for which the concentration for half-maximal inhibition (IC50) at SUMO-activating enzyme [1] was 0.8 nM; in experiment [2] it was above 1000 nM; on NEDD8 activating enzyme [3] it was above 1000 nM; at SUMO-activating enzyme [4], 27 nM; at SUMO-activating enzyme [5], 167 nM; at SUMO-activating enzyme [6] it was 142 nM.

In the case of `CC(O)(c1csc(C(=O)c2cncnc2N[C@@H]2C[C@H](COS(N)(=O)=O)[C@@H](O)[C@H]2O)c1)c1cccc(Br)n1` (some centres undefined), the IC50 at SUMO-activating enzyme [1] is 0.1 nM; in [2] it was 616 nM; on NEDD8 activating enzyme [3], 31 nM; on SUMO-activating enzyme [4] it was 47 nM; at SUMO-activating enzyme [5], 251 nM; on SUMO-activating enzyme [6], 361 nM.

In the case of `Cc1sc(C(=O)c2cncnc2N[C@@H]2C[C@H](COS(N)(=O)=O)[C@@H](O)C2)cc1C(O)c1cccc(Cl)c1` (some centres undefined), the IC50 on SUMO-activating enzyme [1] was 0.3 nM; in [2] it was above 1000 nM; on NEDD8 activating enzyme [3], 64 nM; on SUMO-activating enzyme [4], 6 nM; on SUMO-activating enzyme [5], 8 nM; on SUMO-activating enzyme [6], 21 nM.

Regarding `Cc1sc(C(=O)c2cncnc2N[C@@H]2C[C@H](COS(N)(=O)=O)[C@@H](O)C2)cc1C1OCCc2ccccc21` (some centres undefined), the IC50 is 0.3 nM on SUMO-activating enzyme [1]; above 1000 nM in experiment [2]; 102 nM at NEDD8 activating enzyme [3]; 6 nM on SUMO-activating enzyme [4]; 4 nM at SUMO-activating enzyme [5]; 14 nM on SUMO-activating enzyme [6].

On to `NS(=O)(=O)OC[C@H]1C[C@@H](Nc2ncncc2C(=O)c2cc(C3NCCc4ccc(Cl)cc43)c(Cl)s2)C[C@@H]1O` (some centres undefined), for which the IC50 was 0.4 nM at SUMO-activating enzyme [1]; above 1000 nM in experiment [2]; above 1000 nM on NEDD8 activating enzyme [3]; 7 nM on SUMO-activating enzyme [4]; 9 nM on SUMO-activating enzyme [5]; 17 nM on SUMO-activating enzyme [6].

On to `NS(=O)(=O)OC[C@H]1C[C@@H](Nc2ncncc2C(=O)c2cc(C(O)c3cccc(Cl)c3)c(Cl)s2)C[C@@H]1O` (some centres undefined), for which the IC50 on SUMO-activating enzyme [1] was 0.3 nM; in [2], above 1000 nM; on NEDD8 activating enzyme [3] it was 341 nM; at SUMO-activating enzyme [4], 9 nM; on SUMO-activating enzyme [5] it was 17 nM; at SUMO-activating enzyme [6], 70 nM.

With `NS(=O)(=O)OC[C@H]1C[C@@H](Nc2ncncc2C(=O)c2cc([C@@H]3OCCc4ccccc43)cs2)C[C@@H]1O`, the IC50 is 0.4 nM at SUMO-activating enzyme [1]; above 1000 nM in experiment [2]; 198 nM on NEDD8 activating enzyme [3]; 4 nM at SUMO-activating enzyme [4]; 5 nM at SUMO-activating enzyme [5]; 39 nM at SUMO-activating enzyme [6].

On to `CC(N)(c1cccc(Cl)c1)c1csc(C(=O)c2cncnc2N[C@@H]2C[C@H](COS(N)(=O)=O)[C@@H](O)C2)c1` (some centres undefined), for which the IC50 on SUMO-activating enzyme [1] is 0.3 nM; in experiment [2], above 1000 nM; at NEDD8 activating enzyme [3], above 1000 nM; on SUMO-activating enzyme [4], 16 nM; at SUMO-activating enzyme [5], 29 nM; at SUMO-activating enzyme [6], 101 nM.
